Experimental data gathered from unrelated publications.
Each line is one published result; the experiments were not run side by side.
Cell line: MDA-MB-468
Read-out: cell growth or viability

| SMILES | assay | setting | IC50 |
| --- | --- | --- | --- |
| O=[N+]([O-])c1ccc(S(=O)(=O)NN=Cc2cn(CCN3CCOCC3)c3ccccc23)cc1 | MTT | 48 h | 37.1 µM |
| N=C(N)c1ccc(-c2ccc(-c3ccccc3)o2)cc1 | MTT |  | 0.66 µM |
| Cc1cc(NS(=O)(=O)c2ccc(NC(=O)COc3ccc(C(C)(C)c4ccccc4)cc3)cc2)nc(C)n1 | MTT | 72 h | 34.9 µM |
| O=C(/C=C/c1ccccc1)c1ccccc1 | resazurin | 72 h | > 50 µM |
| COc1ccc(Br)cc1/C=C/C(=O)c1ccc(NC(C)=O)cc1 | MTT | 72 h | 1.8 µM |
| COc1ccccc1N=Nc1c(O)ccc2ccccc12 | MTT |  | 21 µM |
| Cc1ccc(S(=O)(=O)NN=Cc2cn(CCN3CCOCC3)c3ccccc23)cc1 | MTT | 48 h | 40.8 µM |
| CN(C)c1ccc(/C=C/c2ccnc3ccc4ccccc4c23)cc1 | MTT |  | 0.12 µM |
| Nc1nc(Nc2ccc(S(N)(=O)=O)cc2)sc1C(=O)c1cccc(F)c1 | MTT | 72 h | 0.85 µM |
| CC1=CC(=C(c2ccc(N)c(C)c2)c2ccc(N)c(C)c2)C=CC1=N | MTT |  | 3.1 µM |
| O=S(=O)(NN=Cc1cn(CCN2CCOCC2)c2ccccc12)c1ccc(-c2ccccc2)cc1 | MTT | 48 h | 32 µM |
| COc1cc2cc(OC)c3cc4c(cc3c2c(OC)c1OC)OCO4 | MTT |  | 21 µM |
| COc1ccc(/C=C/C(=O)c2cc(Br)ccc(=O)c2O)cc1 | MTT | 48 h | 6.3 µM |
| Oc1ccc(/C=C/c2cc(O)cc3c2C(c2cc(O)cc(O)c2)C(c2ccc(O)c(O)c2)O3)cc1 (centres unmarked) | MTT |  | 18 µM |
| O=C(CSc1nc2ccc(N=Cc3ccc(Sc4nnnn4-c4ccccc4)o3)cc2s1)N1CCOCC1 | MTT | 72 h | 20.4 µM |
| O=S(=O)(NN=Cc1cn(CCN2CCOCC2)c2ccccc12)c1ccc2ccccc2c1 | MTT | 48 h | 53.4 µM |
| COc1cc(/C=C2\SC(=O)NC2=O)ccc1OCc1ccc(Cl)cc1Cl | MTT | 72 h | 64.1 µM |
| COc1cccc2c1C(=O)c1c(O)c3c(c(O)c1C2=O)C[C@@](O)(C(=O)CO)C[C@@H]3O[C@H]1C[C@H](N)[C@H](O)[C@H](C)O1 | MTT | 48 h | 0.08 µM |
| CC(=O)Nc1nc(C)c(-c2csc(Nc3ccccc3)n2)s1 | MTT | 48 h | 12.1 µM |
| CC(C)(C)c1ccc(S(=O)(=O)NN=Cc2cn(CCN3CCOCC3)c3ccccc23)cc1 | MTT | 48 h | 29.6 µM |
